Laboratory results taken from ChEMBL document CHEMBL4130442, “Design, synthesis and structure-activity relationship studies of a focused library of pyrimidine moiety with anti-proliferative and anti-metastasis activities in triple negative breast cancer” (Eur J Med Chem, 2017).
pIC50: −log10 of the molar value. Active and inactive are the calls of the source. No cut-off for these calls is given here.

Assays:
[1] = biological target: T1, Platelet-derived growth factor receptor beta (Homo sapiens, UniProt P09619); test: Inhibition of PDGFRbeta in human MDA-MB-231 cells assessed as Akt Thr305 phosphorylation level at 10 uM incubated for 24 hrs by Western blot relative to untreated control; format: cell-based
T1 sequence (P09619 whole entry): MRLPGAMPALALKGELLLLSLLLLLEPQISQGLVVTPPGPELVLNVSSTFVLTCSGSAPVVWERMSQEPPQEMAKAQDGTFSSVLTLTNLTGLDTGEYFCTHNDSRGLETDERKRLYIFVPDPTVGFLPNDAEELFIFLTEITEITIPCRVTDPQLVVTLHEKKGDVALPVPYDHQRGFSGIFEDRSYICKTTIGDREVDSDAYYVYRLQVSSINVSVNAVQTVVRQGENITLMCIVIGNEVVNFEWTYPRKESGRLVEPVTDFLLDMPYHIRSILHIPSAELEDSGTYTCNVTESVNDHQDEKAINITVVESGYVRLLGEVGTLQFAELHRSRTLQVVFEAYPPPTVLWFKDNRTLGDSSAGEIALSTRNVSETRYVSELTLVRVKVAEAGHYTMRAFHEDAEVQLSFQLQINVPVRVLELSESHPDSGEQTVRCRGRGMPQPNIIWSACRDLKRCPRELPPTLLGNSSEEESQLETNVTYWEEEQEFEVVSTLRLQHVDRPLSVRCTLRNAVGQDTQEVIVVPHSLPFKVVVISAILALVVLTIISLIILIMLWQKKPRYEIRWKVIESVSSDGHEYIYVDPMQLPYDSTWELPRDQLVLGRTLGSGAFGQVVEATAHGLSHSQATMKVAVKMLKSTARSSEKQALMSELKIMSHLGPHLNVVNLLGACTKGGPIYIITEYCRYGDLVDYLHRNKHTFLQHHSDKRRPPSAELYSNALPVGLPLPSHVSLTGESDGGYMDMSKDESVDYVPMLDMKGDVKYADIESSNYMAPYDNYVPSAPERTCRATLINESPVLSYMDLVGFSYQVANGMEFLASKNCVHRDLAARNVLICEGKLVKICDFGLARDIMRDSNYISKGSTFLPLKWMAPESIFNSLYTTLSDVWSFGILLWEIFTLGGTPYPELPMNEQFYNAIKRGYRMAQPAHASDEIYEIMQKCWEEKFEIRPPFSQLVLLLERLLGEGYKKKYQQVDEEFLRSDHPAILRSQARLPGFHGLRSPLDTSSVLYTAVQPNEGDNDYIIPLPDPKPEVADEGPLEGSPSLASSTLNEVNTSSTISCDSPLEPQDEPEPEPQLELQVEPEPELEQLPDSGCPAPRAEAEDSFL
In short: (§1)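 Cells were treated 24 h at several concentrations. Pooled adherent and floating cells were lysed in Hepes 50 mM pH 7.4 / 1% Triton X-100 buffer with vanadate, NaF, EDTA, PMSF, aprotinin and leupeptin. Equal protein was run on 10-15% SDS-PAGE and blotted to PVDF. PDGFR-β-AKT-ULK1 pathway phospho-proteins were probed and detected by ECL, with β-actin as loading control.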

MDA-MB-231 [2] = test: Effect on total Akt protein level in human MDA-MB-231 cells at 2.5 uM incubated for 24 hrs by Western blot relative to untreated control; format: ADME, cell-based; details: mda-mb-231, 24 h
In short: (§2)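 MDA-MB-231 cells were exposed for 24 h. Adherent and floating cells were pooled and lysed for 1 h at 4 °C in 50 mM Hepes pH 7.4 with 1% Triton X-100, orthovanadate, NaF, EDTA, PMSF, aprotinin and leupeptin. After 12,000 rpm clearing, equal protein was run on 10-15% SDS-PAGE and blotted to PVDF. Detection used HRP-ECL, with β-actin as loading control and densitometric quantification.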

MDA-MB-231 [3] = test: Induction of autophagy in human MDA-MB-231 cells assessed as change in LC3-2 protein level at 2.5 uM incubated for 24 hrs in presence of control siRNA by Western blot method relative to untreated control; format: functional
In short: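 Before treatment, MDA-MB-231 cells were transfected with control or PDGFR-β siRNA, then exposed to 2.5 μM compound for 24 h. Lysates of pooled adherent and floating cells were immunoblotted (10-15% SDS-PAGE, PVDF, ECL) for PDGFR-β-AKT-ULK1 autophagy signalling markers, with β-actin as loading control.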

MDA-MB-231 [4] = test: Antiproliferative activity against human MDA-MB-231 cells incubated for 72 hrs by MTT assay; format: functional, cell-based; details: MDA-MB-231, 72 h
In short: (§3)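 MDA-MB-231 cells grown in DMEM with 10% FBS under 5% CO2 were seeded at 5×10^4 cells/ml. After 24 h, a concentration series was added for 24, 48 or 72 h and viability was read by MTT. IC50 is mean ± SD of triplicates.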

[5] = biological target: T1, Platelet-derived growth factor receptor beta; test: Inhibition of PDGFRbeta in human MDA-MB-231 cells assessed as Akt Thr305 phosphorylation level at 2.5 uM incubated for 24 hrs in presence of control siRNA by Western blot relative to untreated control; format: cell-based
In short: (§4)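 Cells were transfected with control or PDGFR-β siRNA, then treated with 2.5 μM compound for 24 h. PDGFR-β-AKT-ULK1 pathway phospho-proteins were assessed by western blot: lysis in Hepes pH 7.4 / Triton buffer, 10-15% SDS-PAGE, PVDF, ECL detection, β-actin as loading control.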

MDA-MB-231 [6] = test: Induction of apoptosis in human MDA-MB-231 cells assessed as change in cleaved PARP protein level at 5 uM incubated for 24 hrs by Western blot method relative to untreated control; format: functional; in short: as §2
MDA-MB-231 [7] = test: Antiproliferative activity against human MDA-MB-231 cells incubated for 48 hrs by MTT assay; format: functional, cell-based; details: MDA-MB-231, 48 h; in short: as §3
MDA-MB-231 [8] = test: Induction of autophagy in human MDA-MB-231 cells co-transfected with GFP-mRFP-LC3 assessed as increase in LC3 puncta aggregation at 2.5 uM by fluorescence micrsocpy; format: functional, cell-based
In short: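 Cells were transfected with a GFP/mRFP-LC3 plasmid and incubated with 2.5 μM compound. GFP-LC3 puncta were then observed by fluorescence microscopy.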

MDA-MB-231 [9] = test: Effect on total PDGFRbeta protein level in human MDA-MB-231 cells at 2.5 uM incubated for 24 hrs in presence of control siRNA by Western blot relative to untreated control; format: ADME, cell-based; details: mda-mb-231, 24 h; in short: as §2
MDA-MB-231 [10] = test: Effect on total ERK1/2 protein level in human MDA-MB-231 cells at 5 uM incubated for 24 hrs in presence of PDGFRbeta siRNA by Western blot relative to untreated control; format: cell-based; details: mda-mb-231, 24 h
[11] = biological target: T1, Platelet-derived growth factor receptor beta; test: Inhibition of PDGFRbeta in human MDA-MB-231 cells assessed as ULK Ser317 phosphorylation level at 2.5 uM incubated for 24 hrs in presence of PDGFRbeta siRNA by Western blot relative to untreated control; format: cell-based; in short: as §4
[12] = biological target: T1, Platelet-derived growth factor receptor beta; test: Inhibition of PDGFRbeta in human MDA-MB-231 cells assessed as Akt Ser473 phosphorylation level at 2.5 uM incubated for 24 hrs in presence of PDGFRbeta siRNA by Western blot relative to untreated control; format: cell-based; in short: as §4
MDA-MB-231 [13] = test: Effect on total mTOR protein level in human MDA-MB-231 cells at 2.5 uM incubated for 24 hrs by Western blot relative to untreated control; format: ADME, cell-based; details: mda-mb-231, 24 h; in short: as §2
MDA-MB-231 [14] = test: Effect on total ERK1/2 protein level in human MDA-MB-231 cells at 10 uM incubated for 24 hrs in presence of PDGFRbeta siRNA by Western blot relative to untreated control; format: cell-based; details: mda-mb-231, 24 h
MDA-MB-231 [15] = test: Induction of autophagy in human MDA-MB-231 cells assessed as change in p62 protein level at 10 uM incubated for 24 hrs by Western blot method relative to untreated control; format: functional; in short: as §2
[16] = biological target: T1, Platelet-derived growth factor receptor beta; test: Inhibition of PDGFRbeta in human MDA-MB-231 cells assessed as mTOR Ser2448 phosphorylation level at 2.5 uM incubated for 24 hrs in presence of PDGFRbeta siRNA by Western blot relative to untreated control; format: cell-based; in short: as §4
MDA-MB-231 [17] = test: Effect on total mTOR protein level in human MDA-MB-231 cells at 10 uM incubated for 24 hrs by Western blot relative to untreated control; format: ADME, cell-based; details: mda-mb-231, 24 h; in short: as §2
MDA-MB-231 [18] = test: Effect on total Akt protein level in human MDA-MB-231 cells at 2.5 uM incubated for 24 hrs in presence of PDGFRbeta siRNA by Western blot relative to untreated control; format: ADME, cell-based; details: mda-mb-231, 24 h; in short: as §2
MDA-MB-231 [19] = test: Activation of ERK in human MDA-MB-231 cells assessed as ERK phosphorylation level at 2.5 to 10 uM incubated for 24 hrs by immunofluorescence assay; format: cell-based
In short: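 MDA-MB-231 cells (ATCC; DMEM, 10% FBS, 5% CO2) were treated, blocked in PBS with 1.5% goat serum, then given p-ERK antibody (1:200 in PBS with 1% BSA) overnight at 4 °C. TRITC-labelled secondary antibody followed for 1 h at room temperature. Nuclear fluorescence was read by microscopy.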

[20] = biological target: T1, Platelet-derived growth factor receptor beta; test: Inhibition of PDGFRbeta in human MDA-MB-231 cells assessed as ULK Ser555 phosphorylation level at 2.5 uM incubated for 24 hrs in presence of PDGFRbeta siRNA by Western blot relative to untreated control; format: cell-based; in short: as §4
MDA-MB-231 [21] = test: Inhibition of cell migration in human MDA-MB-231 cells at 2.5 to 10 uM incubated for 24 hrs by scratch wound healing assay; format: functional, cell-based
In short: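 Cells were grown to confluence and the monolayer was scratched with a longitudinally cut 10 μL tip. Cells were treated with 2.5, 5.0 or 10 μM compound for 24 h and wound closure was viewed by phase-contrast microscopy.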

[22] = biological target: T1, Platelet-derived growth factor receptor beta; test: Inhibition of PDGFRbeta in human MDA-MB-231 cells assessed as Akt Ser473 phosphorylation level at 2.5 uM incubated for 24 hrs by Western blot relative to untreated control; format: cell-based; in short: as §1

COc1cccc(Nc2cc(N3CCN(C(=O)Nc4ccc(C(F)(F)F)cc4)CC3)ncn2)c1
fold change (FC) [1]: 0.12
fold change (FC) (MDA-MB-231 [2]): 0.89
fold change (FC) (MDA-MB-231 [3]): 2.34
pIC50 (MDA-MB-231 [4]): 6.20
fold change (FC) [5]: 0.1
fold change (FC) (MDA-MB-231 [6]): 0.85
pIC50 (MDA-MB-231 [7]): 6.17
Activity (MDA-MB-231 [8]): Active
fold change (FC) (MDA-MB-231 [9]): 0.05
fold change (FC) (MDA-MB-231 [10]): 2
fold change (FC) [11]: 3.46
fold change (FC) [12]: 0.52
fold change (FC) (MDA-MB-231 [13]): 0.37
fold change (FC) (MDA-MB-231 [14]): 1.53
fold change (FC) (MDA-MB-231 [15]): 0.55
fold change (FC) [16]: 0.16
fold change (FC) (MDA-MB-231 [17]): 0.45
fold change (FC) (MDA-MB-231 [18]): 0.63
Activity (MDA-MB-231 [19]): Active
fold change (FC) [20]: 3.69
inhibition (MDA-MB-231 [21]): Active
fold change (FC) [22]: 0.45
